Source: ChEMBL document CHEMBL4665779, “Novel 2-Substituted 3-Hydroxy-1,6-dimethylpyridin-4(1H)-ones as Dual-Acting Biofilm Inhibitors of Pseudomonas aeruginosa” (J Med Chem, 2020)
Active and inactive are the calls of the source. The rule behind the calls is not given here.

Assays:
[1] = system: Pseudomonas aeruginosa; assay: Inhibition of biofilm formation in multidrug resistant Pseudomonas aeruginosa 1121 at 1.25 uM relative to control; type: functional
[2] = Growth inhibition of Pseudomonas aeruginosa PAO1 at 1.25 to 20 uM measured after 10 hrs in ABTGC media; details: dose 1.25-20 µM
[3] = target: T1, Anthranilate--CoA ligase (Pseudomonas aeruginosa (strain ATCC 15692 / DSM 22644 / CIP 104116 /JCM 14847 / LMG 12228 / 1C / PRS 101 / PAO1)) (UniProt Q9I4X3); assay: Inhibition of pqsA fluorescence in Pseudomonas aeruginosa PAO1 transfected with GFP by measuring fluorescence intensity every 15 mins for 12 hrs by microtiter plate reader assay; details: dose microM 1.25-20, time 12.0 hrs
T1 sequence (whole entry): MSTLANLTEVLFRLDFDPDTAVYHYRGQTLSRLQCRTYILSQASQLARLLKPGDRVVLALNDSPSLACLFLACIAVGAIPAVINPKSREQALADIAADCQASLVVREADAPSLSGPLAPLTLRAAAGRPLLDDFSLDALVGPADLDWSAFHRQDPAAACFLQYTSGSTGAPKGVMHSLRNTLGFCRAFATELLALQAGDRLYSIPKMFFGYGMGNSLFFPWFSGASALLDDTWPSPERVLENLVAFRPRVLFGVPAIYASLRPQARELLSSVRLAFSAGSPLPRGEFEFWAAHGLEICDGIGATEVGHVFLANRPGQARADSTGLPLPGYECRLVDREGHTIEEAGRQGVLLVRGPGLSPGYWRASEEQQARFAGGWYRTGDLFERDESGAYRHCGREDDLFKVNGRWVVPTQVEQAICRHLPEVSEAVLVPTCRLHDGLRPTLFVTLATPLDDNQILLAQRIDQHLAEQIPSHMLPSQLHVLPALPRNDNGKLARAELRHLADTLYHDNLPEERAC
Outline: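 PAO1-gfp, PAO1-lasB-gfp, PAO1-rhlA-gfp or PAO1-pqsA-gfp reporters were grown overnight in LB, then diluted in ABTGC medium to OD600 0.02, with compound at 1.25–20 μM. Controls were 0.1% DMSO and a blank. OD600 and GFP fluorescence (ex 485/em 535 nm) were read every 15 min for at least 12 h at 37 °C; triplicate.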

[4] = system: Pseudomonas aeruginosa; assay: Inhibition of biofilm formation in multidrug resistant Pseudomonas aeruginosa 1129 at 1.25 uM relative to control; type: functional
[5] = system: Pseudomonas aeruginosa; assay: Inhibition of biofilm formation in multidrug resistant Pseudomonas aeruginosa 1121 at 5 uM relative to control; type: functional
[6] = system: Pseudomonas aeruginosa; assay: Inhibition of biofilm formation in multidrug resistant Pseudomonas aeruginosa 1167 at 10 uM relative to control; type: functional
[7] = system: Pseudomonas aeruginosa; assay: Antibiofilm activity against Pseudomonas aeruginosa PAO1 assessed as inhibition of biofilm formation after 24 hrs by SYTO 9/propidium iodide staining based confocal microscopic analysis; type: functional, organism-based; details: dose microM 1.25-20, time 24.0 hrs
Outline: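 Biofilms were grown as in the crystal violet assay but on glass-bottom wells, with compound at 1.25–20 μM for 24 h at 37 °C against an untreated control. Wells were rinsed three times with PBS and stained for 15 min in the dark with 1 μM SYTO 9 and 10 μM propidium iodide. Confocal imaging used a 63× oil objective; triplicate.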

[8] = system: Pseudomonas aeruginosa; assay: Antibacterial activity against Pseudomonas aeruginosa infected in African green monkey Vero cells assessed as increase in cell survival pretreated for 24 hrs followed by cell addition and measured 4 hrs post-infection by MTT assay; type: functional, organism-based; details: dose microM 1.25-20, time 28.0 hrs
Outline: (§1)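 P. aeruginosa cultures were grown with 0, 1.25, 2.5, 5, 10 or 20 μM compound for 24 h at 37 °C with shaking. Washed cells (in DMEM) were infected at MOI 100 for 4 h. Bacteria were then killed with 500 μg/mL gentamycin for 2 h, and cells were given 500 μg/mL MTT for 16 h. Formazan was dissolved in DMSO and read at 570 nm.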

[9] = system: Pseudomonas aeruginosa; assay: Antibiofilm activity against Pseudomonas aeruginosa PAO1 harboring sigma factor-Pvds mutant assessed as inhibition of biofilm formation at 20 uM relative to control; type: functional
[10] = system: Pseudomonas aeruginosa; assay: Antibacterial activity against Pseudomonas aeruginosa infected in human L02 assessed as increase in cell survival pretreated for 24 hrs followed by cell addition and measured 4 hrs post-infection by MTT assay; type: functional, organism-based; details: dose microM 1.25-20, time 28.0 hrs; outline: as §1
[11] = system: Pseudomonas aeruginosa PAO1; assay: Induction of iron chelation in Pseudomonas aeruginosa PAO1 assessed as increase in iron deficiency by measuring change in total ferric ion concentration at 5 uM by inductively coupled plasma mass spectrometry (reference value: 1.91 +/- 0.8 uM)
Outline: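 PAO1 (OD600 0.05) was diluted 1:100 into ABTGC medium and grown 24 h at 37 °C with shaking, with compound; DFP at 20 μM was the reference. Pellets were washed twice in HEPES and lysed with lysozyme in 50 mM HEPES plus sonication for 30 min. Lysates were digested with 1 M nitric acid, centrifuged, and analysed by ICP-MS. Mean ± SD, triplicate.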

[12] = system: Pseudomonas aeruginosa; assay: Inhibition of biofilm formation in multidrug resistant Pseudomonas aeruginosa 1129 at 2.5 uM relative to control; type: functional
[13] = system: Pseudomonas aeruginosa; assay: Inhibition of biofilm formation in multidrug resistant Pseudomonas aeruginosa 1129 at 20 uM relative to control; type: functional
[14] = system: Pseudomonas aeruginosa; assay: Antibiofilm activity against Pseudomonas aeruginosa PAO1 assessed as inhibition of biofilm formation after 24 hrs by crystal violet staining based assay; type: functional, organism-based; details: dose microM 1.25-20, time 24.0 hrs
Outline: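 PAO1 (OD600 0.05) was cultured in ABTGC medium at 37 °C for 24 h with compound (1.25–20 μM for the dose series). Wells were PBS-washed three times, methanol-fixed for 30 min, air-dried, and stained with 0.1% crystal violet for 30 min. Stain was solubilized in 33% acetic acid and read at 570 nm. Compound stocks were […]. Run in triplicate.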

[15] = Growth inhibition of Pseudomonas aeruginosa PAO1 at 512 uM by CLSI-based broth microdilution method
Outline: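 Broth microdilution following CLSI standards: two-fold serial dilutions were made in Mueller-Hinton broth and inoculated with P. aeruginosa to a final OD600 of 0.05. The top final concentration is printed as […].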

[16] = system: Pseudomonas aeruginosa; assay: Inhibition of biofilm formation in multidrug resistant Pseudomonas aeruginosa FB at 20 uM relative to control; type: functional
[17] = system: Pseudomonas aeruginosa; assay: Inhibition of biofilm formation in multidrug resistant Pseudomonas aeruginosa 1121 at 2.5 uM relative to control; type: functional
[18] = system: Pseudomonas aeruginosa PAO1; assay: Inhibition of quorum sensing system las in Pseudomonas aeruginosa PAO1 assessed as reduction in elastase production at 1.25 to 20 uM after 24 hrs by BODIPY fluorophore based fluorescence assay; details: dose microM 1.25-20, time 24.0 hrs
Outline: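 PAO1 in LB at OD600 0.01 was incubated with compound (0–20 μM) for 24 h at 37 °C with shaking. The centrifuged supernatant was mixed with BODIPY FL-labelled DQ elastin substrate. Fluorescence (ex 490/em 520 nm) was read every 10 min for 5 h.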

[19] = system: Pseudomonas aeruginosa; assay: Inhibition of biofilm formation in multidrug resistant Pseudomonas aeruginosa 1129 at 5 uM relative to control; type: functional
[20] = Metal chelating activity assessed as negative logarithm of total free ferric ion concentration in a solution at 60 uM measured after 48 hrs in presence of CP645 probe and Fe-NTA by fluorescence spectrophotometry analysis

**Q.** What does the source list for `CCCCCCC(=O)NCc1c(O)c(=O)cc(C)n1C`?
**A.** inhibition at 1.25 µM [1]: 11.8%; growth inhibition (GI) [2]: Non-Toxic; inhibition [3]: Dose-dependent effect; inhibition at 1.25 µM [4]: 12.7%; inhibition at 5 µM [5]: 10.6%; inhibition at 10 µM [6]: 47.4%; Activity [7]: Dose-dependent effect; Activity [8]: Dose-dependent effect; inhibition at 20 µM [9]: 20%; Activity [10]: Dose-dependent effect; Activity [11]: 1.17 µM; inhibition at 2.5 µM [12]: 21.3%; inhibition at 20 µM [13]: 40%; inhibition [14]: Dose-dependent effect; growth inhibition (GI) [15]: Non-Toxic; inhibition at 20 µM [16]: 14.4%; inhibition at 2.5 µM [17]: 7.68%; inhibition [18]: Active; inhibition at 5 µM [19]: 30.6%; pFe3+ [20]: 22
